Shown are actives, neighbours in structure and some others; about 1.6% of the full set was active somewhere.
RBBP9 inh: human RBBP9 inhibitors, primary screen, biochemical, fluorescence polarization, FP-Rh probe, HTS; Serine hydrolase RBBP9 (Homo sapiens), O75884; recombinant RBBP9; inhibition, % at 7.94 µM; 220,000 tested, 0.2% active; AID 1515, 2009;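 active = inhibition above the campaign mean of all tested compounds plus 3 SD, cut at about 14% in these data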;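 also: plate controls were DMSO wells with RBBP9 for no effect and wells lacking RBBP9 protein for full effect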
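Controls: DMSO-treated enzyme wells and wells lacking RBBP9 | Material: RBBP9 protein | Technique: Fluorescence polarization | Replication: Single well per compound, no replicates | Buffer or medium: Tris-NaCl-Pluronic buffer, pH 8.0 | Timing: 30 min compound preincubation, 45 min probe labeling, 25 °C | Read-out basis: Percent inhibition from mP, scaled between DMSO and no-protein wells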
eIF4H FP inh: human eIF4H binding inhibitors, primary screen, translation initiation inhibitor project, biochemical, uHTS, fluorescence polarization. eIF4H fluorescence polarization binding assay. inhibition, % at 35 µM. Eukaryotic translation initiation factor 4H (Homo sapiens), Q15056. 290,000 tested, 0.94% active. AID 2012, 2009;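 also: calls also rest on retests at 20 µM and on dose response follow-up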
PABP FP inh: PABP poly(A) RNA binding inhibitors, primary screen, biochemical, fluorescence polarization, uHTS; Polyadenylate-binding protein 1 (Homo sapiens), P11940; calls only at 35 µM; 290,000 tested, 1% active; AID 2014, 2009;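 also: calls also rest on retests at 20 µM and on dose response follow-up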
Target sequence (P11940 whole entry, looked up): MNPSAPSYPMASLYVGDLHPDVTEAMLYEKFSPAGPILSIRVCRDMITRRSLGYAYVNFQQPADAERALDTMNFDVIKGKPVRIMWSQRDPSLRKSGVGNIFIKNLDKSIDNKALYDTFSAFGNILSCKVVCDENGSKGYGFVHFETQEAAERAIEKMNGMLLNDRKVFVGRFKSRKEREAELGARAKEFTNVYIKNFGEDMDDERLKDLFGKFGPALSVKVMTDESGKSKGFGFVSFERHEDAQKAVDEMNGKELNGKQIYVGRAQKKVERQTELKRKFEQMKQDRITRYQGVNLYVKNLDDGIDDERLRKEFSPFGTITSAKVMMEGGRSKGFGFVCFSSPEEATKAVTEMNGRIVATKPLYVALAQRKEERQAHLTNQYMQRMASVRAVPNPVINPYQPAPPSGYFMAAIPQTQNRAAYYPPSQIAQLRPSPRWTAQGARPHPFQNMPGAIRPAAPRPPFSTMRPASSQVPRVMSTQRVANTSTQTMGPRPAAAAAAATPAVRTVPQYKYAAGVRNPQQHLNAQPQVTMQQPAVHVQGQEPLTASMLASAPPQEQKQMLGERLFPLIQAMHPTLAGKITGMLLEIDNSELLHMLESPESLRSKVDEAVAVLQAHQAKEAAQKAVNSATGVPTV
TCR-CD3 inh: inhibitors of human TCR-CD3 interaction, primary screen, biochemical, fluorescence, TAMRA-labeled TCR probe | T-cell receptor (TCR) | inhibition, % at 9.4 µM | 360,000 tested, 0.37% active; in the data active = inhibition above about 19%;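 also: recombinant mutant TCR 2C K166C tagged with TAMRA read by polarization; 0% = receptor in buffer alone and 100% = receptor with positive control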
MLLE-PAM2 inh: inhibitors of PABP1 MLLE–PAM2 peptide binding, primary screen, biochemical, fluorescence polarization, FITC-PAM2, GST-MLLE; inhibition, % at 20 µM; 360,000 tested, 0.36% active; in the data active = inhibition above about 35%, passing the limit was not always enough;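 also: plate controls were DMSO wells with GST-MLLE for no effect and wells lacking GST-MLLE protein for full effect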
RBBP9 confirm: human RBBP9 inhibitors, retest, confirmation, biochemical, fluorescence polarization, FP-Rh probe, triplicate | shares compounds with RBBP9 inh | recombinant RBBP9 | inhibition, % at 7.94 µM | 410 tested, 36% active | AID 1537, 2009;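 active = inhibition above the hit cutoff derived for the primary screen, cut at about 15% in these data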;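 also: 0% = RBBP9 with DMSO and 100% = wells lacking RBBP9 protein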
* = called active by the depositor; i = inactive; ? = inconclusive; . = not tested or not shown; + = active, no number. Unless noted, no rule for the calls is given here.

SMILES | RBBP9 inh | eIF4H FP inh | PABP FP inh | TCR-CD3 inh | MLLE-PAM2 inh | RBBP9 confirm
Cc1ccsc1C=Nc1ccc(O)cc1 | 14.8* | 51.1* | i | . | 21.6 | 12.7
CC(=O)Nc1cccc(/C(C)=N/NC(=O)c2ccc(NS(=O)(=O)c3cccs3)cc2)c1 | 19.2* | 1.3 | i | -1.3 | -3.6 | 7.1
Cc1cc(O)cc(=O)n1-c1ccc(OC(F)F)cc1 | . | . | . | -3.3 | . | .
N#CCC(=O)Nc1ccc(C(=O)OCC(=O)Nc2cccc3ccccc23)cc1 | . | . | . | -0.7 | -14.7 | .
Cc1cc(=O)n2[nH]c(=O)c(N=Nc3ccccc3)c2[nH]1 | 15.5* | -2.8 | i | 4.7 | -2.2 | 37.6*
O=[N+]([O-])c1ccc(Sc2cccc[n+]2[O-])c2nonc12 | 19.4* | 112.1 | i | 4.0 | -0.8 | 49.6*
Cc1cc(C)cc(N(C(=O)c2csnn2)C(C(=O)NC(C)(C)C)c2cccs2)c1 (stereo not given) | 15.4* | -34.2 | i | -0.1 | 5.9 | 5.9
CCOc1ccc(-c2cc(N3C(=O)Nc4ccccc4N3O)on2)cc1 | 16.2* | 0.3 | i | -7.7 | 6.2 | 4.1
CC(=O)NC(=S)Nc1cccc([N+](=O)[O-])c1 | 17.0* | 8.1 | i | 0.8 | 11.5 | 0.6
CC(C)CNc1cccc2c1S(=O)(=O)N[C@@H](CC(C)C)CO2 | . | . | . | 7.6 | . | .
CC(C)C[C@H](NC(=O)C1CCCC1)C(=O)N1CCC[C@H]1C(=O)NCc1ccccc1 | . | . | . | 1.1 | . | .
CC(=O)N1C[C@@H](CO)[C@@H](N(C)C(=O)/C=C/c2ccccc2)C[C@H]1c1ccccc1 | . | . | . | -0.7 | . | .
CC(C)c1[nH]nc2c1C(c1ccccc1)NC2=O (stereo not given) | . | . | . | 1.2 | . | .
CSc1c(N(C)C)c(=O)c1=S | . | . | . | -5.1 | . | .
CC(C)=CCCC1=CC[C@H]2[C@@H](C1)C(C(C)C)=CC(=O)[C@@]2(C)O | . | . | . | -4.3 | . | .
O=C(c1cc2c(s1)CCCC2)n1cccn1 | 42.2* | -8.3 | i | . | 9.2 | 10.9
O=C1c2cc([N+](=O)[O-])cc3cc([N+](=O)[O-])cc(c23)C(=O)N1c1ccccn1 | 15.2* | -1.3 | i | -0.1 | 3.4 | 10.2
COc1cc(-c2ccc(Nc3ccccc3C(=O)O)c(OC)c2)ccc1Nc1ccccc1C(=O)O | 24.3* | 91.0* | + | 9.8 | -7.6 | 45.6*
Cc1ccc(S(=O)(=O)Nc2ccc3oc(=O)sc3c2)c(C)c1 | 19.7* | 7.9 | i | -1.4 | 20.1 | 15.6*
CC1(C)CC(=O)C(C=NCCN2CCN(C(=O)c3ccc(F)cc3)CC2)=C(O)C1 | 14.9* | -1.7 | i | 11.7 | 13.1 | 8.1
S=C(Nc1ccccc1)Nc1ccccn1 | . | . | . | 1.6 | 23.4 | .
Cc1cc(S(=O)(=O)NC(=O)[C@H]2O[C@@H](n3ccc(=O)[nH]c3=O)[C@H](O)[C@@H]2O)ccc1Br | . | . | . | -1.8 | . | .
O=C(N[C@@H](Cc1ccccc1)c1nc2ccccc2[nH]1)c1ccc([N+](=O)[O-])cc1 | . | . | . | 4.7 | . | .
Nc1nc2c(ncn2[C@@H]2O[C@H](C(=O)NCCc3c[nH]c4ccccc34)[C@@H](O)[C@H]2O)c(=O)[nH]1 | . | . | . | -8.2 | . | .
CCCCCCCCN1C(=O)[C@@H](CC(=O)N2CCN(C(=O)c3ccco3)CC2)C[C@@]2(C(=O)OC)C1=C[C@H](C1CCCC1)O[C@@H]2C | . | . | . | 1.2 | . | .
O=C(NCC1CCCCC1)c1cc(-c2cc(F)ccc2OCC2CCCO2)n[nH]1 (stereo not given) | . | . | . | 5.3 | -16.3 | .
C=CCN1C(=O)C(C)NC1=S (stereo not given) | 21.8* | -0.4 | i | 12.4 | 9.4 | -0.7
COC(=O)C1=C(C)NC(=S)NC1c1cccc(OC)c1 (stereo not given) | . | . | . | 6.8 | . | .
CC1=CC(C)(C)N(S(=O)(=O)c2ccc(C)cc2)c2cc(C)ccc21 | 20.7* | 5.7 | i | -0.2 | -6.1 | 9.5
c1ccc(CSc2nnc(-c3ccccc3)c(-c3ccccc3)n2)cc1 | . | . | . | 2.2 | -8.6 | .

High-throughput results from PubChem BioAssay.
